Calls of active or inactive are those of the source. No cut-off for these calls is given here.
What was measured:
MGC-803 = experiment: Cytotoxicity against human MGC803 cells after 48 hrs by MTT assay; format: functional, cell-based; details: MGC-803, 48 h
How it was run: (§1)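 Cells grown in medium with 10% heat-inactivated FBS, 5% CO2, 37 °C. Compounds given in medium with 1% DMSO at 1.25–20 graded concentrations; 1% DMSO medium served as control. MTT (5 mg/mL) added, formazan dissolved in DMSO, absorbance read at 570/630 nm. Survival expressed relative to negative control. IC50 by Bliss method (n=5), at least three independent experiments, mean ± SD.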

NCI-H460 = experiment: Cytotoxicity against human NCI-H460 cells after 48 hrs by MTT assay; format: functional, cell-based; details: NCI-H460, 48 h; how it was run: as §1
HepG2 [1] = experiment: Cytotoxicity against human HepG2 cells after 48 hrs by MTT assay; format: functional, cell-based; details: HepG2, 48 h; how it was run: as §1
HeLa = experiment: Cytotoxicity against human HeLa cells after 48 hrs by MTT assay; format: functional, cell-based; how it was run: as §1
[2] = Cytotoxicity against human SMMC-7404 cells after 48 hrs by MTT assay; format: functional, cell-based; details: SMMC-7404, 48 h; how it was run: as §1
HUVEC = experiment: Cytotoxicity against human HUVEC cells after 48 hrs by MTT assay; format: cell-based; how it was run: as §1
HepG2 [3] = experiment: Induction of apoptosis in human HepG2 cells assessed as early apoptotic cells at 10 uM after 12 hrs by flow cytometry (reference value: 2.1 %); format: functional
How it was run: (§2)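 HepG2 cells treated 12 h at 10 or 20 µM, with untreated control. Stained with annexin V-FITC plus PI for 30 min at 25 °C in the dark. Quadrant percentages read by flow cytometry.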

HepG2 [4] = experiment: Induction of apoptosis in human HepG2 cells assessed as change in membrane integrity using acridine orange/ethidium bromide staining at 20 uM after 12 to 24 hrs by fluorescence microscopy; format: functional, cell-based
How it was run: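 HepG2 cells on coverslips treated with 20 µM in medium with 10% FBS for 12 or 24 h, with untreated 24 h control. Stained with AO/EB and examined by fluorescence microscopy: green = live, green-yellow = early apoptotic, orange = late apoptotic or necrotic.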

HepG2 [5] = experiment: Induction of apoptosis in human HepG2 cells assessed as condensation of nucleus using hoechst staining at 20 uM after 12 to 24 hrs by fluorescence microscopy; format: functional, cell-based
How it was run: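 HepG2 cells on coverslips treated at 20 µM for 12 or 24 h, with untreated 24 h control. Fixed in 4% paraformaldehyde for 10 min, then stained with Hoechst 33258 for 5 min. Nuclei viewed by fluorescence microscopy at 350 nm excitation and 460 nm emission.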

HepG2 [6] = experiment: Induction of apoptosis in human HepG2 cells assessed as change in morphology at 20 uM after 12 to 24 hrs using JC-1 staining by fluorescence microscopy; format: functional, cell-based
How it was run: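 HepG2 cells treated at 20 µM for 12 or 24 h, with untreated 24 h control. Incubated with JC-1 (5 µg/ml) at 37 °C for 20 min, rinsed in PBS. Green (515–545 nm) and red (570–600 nm) emission imaged by fluorescence microscopy; depolarization taken as a rise in green/red ratio.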

HepG2 [7] = experiment: Induction of apoptosis in human HepG2 cells assessed as late apoptotic cells at 10 uM after 12 hrs by flow cytometry (reference value: 6.9 %); format: functional; how it was run: as §2
HepG2 [8] = experiment: Induction of apoptosis in human HepG2 cells assessed as necrotic cells at 10 uM after 12 hrs by flow cytometry (reference value: 2.3 %); format: functional; how it was run: as §2
HepG2 [9] = experiment: Induction of apoptosis in human HepG2 cells after 12 hrs by flow cytometry; format: functional, cell-based; how it was run: as §2
HepG2 [10] = experiment: Induction of apoptosis in human HepG2 cells assessed as early apoptotic cells at 20 uM after 12 hrs by flow cytometry (reference value: 2.1 %); format: functional; how it was run: as §2
HepG2 [11] = experiment: Induction of apoptosis in human HepG2 cells assessed as late apoptotic cells at 20 uM after 12 hrs by flow cytometry (reference value: 6.9 %); format: functional; how it was run: as §2
HepG2 [12] = experiment: Induction of apoptosis in human HepG2 cells assessed as necrotic cells at 20 uM after 12 hrs by flow cytometry (reference value: 2.3 %); format: functional; how it was run: as §2
HepG2 [13] = experiment: Cell cycle arrest in human HepG2 cells assessed as accumulation at G1 phase at 20 uM after 12 hrs using propidium iodide staining by flow cytometry (reference value: 41.51 %); format: functional
HepG2 [14] = experiment: Cell cycle arrest in human HepG2 cells assessed as accumulation at G2 phase at 20 uM after 12 hrs using propidium iodide staining by flow cytometry (reference value: 6.20 %); format: functional
HepG2 [15] = experiment: Cell cycle arrest in human HepG2 cells assessed as accumulation at S phase at 20 uM after 12 hrs using propidium iodide staining by flow cytometry (reference value: 52.28 %); format: functional
HepG2 [16] = experiment: Cell cycle arrest in human HepG2 cells assessed as accumulation at G1 phase at 20 uM after 24 hrs using propidium iodide staining by flow cytometry (reference value: 41.51 %); format: functional
HepG2 [17] = experiment: Cell cycle arrest in human HepG2 cells assessed as accumulation at G2 phase at 20 uM after 24 hrs using propidium iodide staining by flow cytometry (reference value: 6.20 %); format: functional
HepG2 [18] = experiment: Cell cycle arrest in human HepG2 cells assessed as accumulation at S phase at 20 uM after 24 hrs using propidium iodide staining by flow cytometry (reference value: 52.28 %); format: functional
HepG2 [19] = experiment: Induction of apoptosis in human HepG2 cells assessed as generation of intracellular ROS at 20 uM after 12 to 24 hrs by fluorescence microscopy; format: functional, cell-based
How it was run: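 HepG2 cells treated at 20 µM for 12 or 24 h, with untreated 24 h control. Loaded with 20 µM DCFH-DA in cell-free medium at 37 °C for 30 min in the dark, then washed in PBS. DCF fluorescence imaged by fluorescence microscopy at 485 nm excitation and 538 nm emission.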

HepG2 [20] = experiment: Induction of apoptosis in human HepG2 cells assessed as caspase-3 expression at 20 uM by qRT-PCR analysis; format: functional, cell-based; details: TDE = time-dependent effect
How it was run: (§3)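 Total RNA extracted from HepG2 cells […]. Transcripts quantified by real-time RT-PCR, with Ct values normalized to actin by the ΔCt method. Run in triplicate per group.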

HepG2 [21] = experiment: Induction of apoptosis in human HepG2 cells assessed as caspase-8 expression at 20 uM by qRT-PCR analysis; format: functional, cell-based; details: TDE = time-dependent effect; how it was run: as §3
HepG2 [22] = experiment: Induction of apoptosis in human HepG2 cells assessed as increase in Bax level after 24 hrs by Western blot analysis; format: functional, cell-based
How it was run: (§4)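 HepG2 cells grown to 80–90% confluence, then kept 12 h in 0.1% FCS RPMI 1640. Exposed 24 h at 5, 10 or 20 µM. Cell extracts run on SDS-polyacrylamide gels, transferred to nitrocellulose and probed with primary antibodies against cytochrome c, Bax, Bcl-2, caspase-9, caspase-3 and cleaved PARP.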

HepG2 [23] = experiment: Induction of apoptosis in human HepG2 cells assessed as decrease in Bcl-2 level after 24 hrs by Western blot analysis; format: functional, cell-based; how it was run: as §4
HepG2 [24] = experiment: Induction of apoptosis in human HepG2 cells assessed as accumulation of cytochrome c in cytosol at 5 to 20 uM after 24 hrs by Western blot analysis; format: functional, cell-based; how it was run: as §4
HepG2 [25] = experiment: Induction of apoptosis in human HepG2 cells assessed as increase in caspase-9 level at 5 to 20 uM after 24 hrs by Western blot analysis; format: functional, cell-based; how it was run: as §4
HepG2 [26] = experiment: Induction of apoptosis in human HepG2 cells assessed as increase in caspase-3 level at 5 to 20 uM after 24 hrs by Western blot analysis; format: functional, cell-based; how it was run: as §4

C[C@H]1[C@H](C)CC[C@]2(C(=O)Nc3cccc(F)c3)CC[C@]3(C)C(=CC(=O)[C@@H]4[C@@]5(C)C[C@@H](O)[C@H](O)[C@@](C)(CO)[C@@H]5CC[C@]43C)[C@H]12
IC50 (MGC-803): 14.3 µM | IC50 (NCI-H460): 23.6 µM | IC50 (HepG2 [1]): 5.97 µM | IC50 (HeLa): 28.2 µM | IC50 [2]: 14.1 µM | IC50 (HUVEC): > 100 µM | Activity (HepG2 [3]): 7.2% | Activity (HepG2 [4]): Active | Activity (HepG2 [5]): Active | Activity (HepG2 [6]): Active | Activity (HepG2 [7]): 6.6% | Activity (HepG2 [8]): 2.2% | Activity (HepG2 [9]): Dose-dependent effect | Activity (HepG2 [10]): 25% | Activity (HepG2 [11]): 9% | Activity (HepG2 [12]): 2.6% | Activity (HepG2 [13]): 55.29% | Activity (HepG2 [14]): 6.09% | Activity (HepG2 [15]): 38.62% | Activity (HepG2 [16]): 65.58% | Activity (HepG2 [17]): 5.56% | Activity (HepG2 [18]): 28.86% | Activity (HepG2 [19]): Active | Activity (HepG2 [20]): tde | Activity (HepG2 [21]): tde | Activity (HepG2 [22]): Dose-dependent effect | Activity (HepG2 [23]): Dose-dependent effect | Activity (HepG2 [24]): Active | Activity (HepG2 [25]): Active | Activity (HepG2 [26]): Active
